Common to all, as to format: functional
Experiment [1] is described as follows: DPPH radical scavenging activity at 200 uM. A general note: The DPPH test is a chemical assay of radical scavenging.
The nature of experiment [2]: DPPH radical scavenging activity at 10 uM.
Experiment [3] can be described thus: DPPH radical scavenging activity at 50 uM.
Experiment [4] is described as follows: DPPH radical scavenging activity at 100 uM.
Experiment [5] relates to BV-2. In words: Inhibition of NO production in LPS-induced mouse BV2 microglia cells at 10 uM. The method in brief:
(§1)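 BV-2 microglia were exposed to LPS (1 µg/mL) alone or with compound at 10 or 20 µM for 24 h at 37 °C. Nitrite was then measured in medium sampled at the end of incubation. Data are mean ± SE of three independent experiments, each run in triplicate.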

Experiment [6] in a line: Neuroprotective effect against glutamate-induced toxicity in ICR mouse cultured cortical neurons assessed as cell viability at 10 uM. As to conditions: Cortical neurone, read-out: Activity. The procedure, abridged:
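Cultured cortical neurons were co-treated with 60 µM glutamate and compound for 24 h at 37 °C. WST-1 was then added at 1:10 in the conditioned medium for 2 h at 37 °C. Formazan absorbance was read at 450 nm against a 650 nm reference and normalized to untreated control wells. Data are mean ± SE of three independent experiments in triplicate.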

The subject of experiment [7] is BV-2. Nature of the experiment: Inhibition of NO production in LPS-induced mouse BV2 microglia cells at 20 uM. The procedure, abridged:
as §1

For `COc1ccc(/C=C/C(=O)c2ccc3c(c2)OCO3)cc1OC`, the Activity in experiment [1] was 1.56%; in experiment [2], 3.27%; in experiment [3] it was 1.95%; in experiment [4], 1.75%; in the experiment with BV-2 [5], 25.69 µM; with BV-2 [7] it was 20.6 µM. The viability at 10 µM in experiment [6] was found to be 61%.
On to `COc1ccc(/C=C/C(=O)c2cc(F)c(F)c(F)c2)cc1O`, for which the Activity is 5.29% in experiment [1]; 1.99% in experiment [2]; 2.71% in experiment [3]; 3.25% in experiment [4]; 25.07 µM in the experiment on BV-2 [5]; 22 µM in the experiment with BV-2 [7]. Further, the viability at 10 µM in experiment [6] amounted to 63%.
Regarding `COc1ccc(/C=C/C(=O)c2ccccc2)cc1O`, the Activity in experiment [1] was 5.38%; in experiment [2], 1.26%; in experiment [3], 1.46%; in experiment [4], 2.05%; in the experiment with BV-2 [5] it was 18.93 µM; in the experiment with BV-2 [7] it was 16.04 µM. The viability at 10 µM in experiment [6] was 67%.
With `COc1cc(/C=C/C(=O)c2cc(F)c(F)c(F)c2)ccc1O`, the Activity is 38% in experiment [1]; 22.9% in experiment [2]; 23.5% in experiment [3]; 32% in experiment [4]; 19.82 µM with BV-2 [5]; 12.11 µM with BV-2 [7]. Moreover, the viability at 10 µM in experiment [6] turned out to be 61%.
As to `Cc1c(C)c2c(c(C)c1O)CCC(C)(C(=O)O)O2` (stereo not drawn), the Activity in experiment [1] was found to be 78.2%; in experiment [2] it was 12.1%; in experiment [3], 30.2%; in experiment [4] it was 62.4%.
As to `COc1cc(/C=C/C(=O)c2ccc(OC)c(F)c2)ccc1O`, the Activity in experiment [1] came to 37.5%; in experiment [2] it was 17.8%; in experiment [3], 18.9%; in experiment [4], 28.4%; in the experiment on BV-2 [5], 14.21 µM; with BV-2 [7] it was 6.23 µM. Further, the viability at 10 µM in experiment [6] is 79%.
Consider `COc1cccc(/C=C/C(=O)c2ccccc2)c1O`, for which the Activity is 11% in experiment [1]; 5.4% in experiment [2]; 6.09% in experiment [3]; 7.94% in experiment [4]; 17.62 µM in the experiment on BV-2 [5]; 15.69 µM in the experiment with BV-2 [7]. Also, the viability at 10 µM in experiment [6] came out at 58%.
With `COc1cc(/C=C/C=O)ccc1O`, the Activity in experiment [1] was determined as 10.6%; in experiment [2] it was 2.37%; in experiment [3] it was 0.28%; in experiment [4] it was 0.43%.
As to `COc1cc(/C=C/C(=O)c2ccccc2)ccc1O`, the Activity was 22.6% in experiment [1]; 7.53% in experiment [2]; 11.8% in experiment [3]; 14.4% in experiment [4]; 16.14 µM with BV-2 [5]; 13.16 µM in the experiment on BV-2 [7]. In addition, the viability at 10 µM in experiment [6] turned out to be 62%.
As for `COc1cccc(/C=C/C(=O)c2cc(F)c(F)c(F)c2)c1O`, the Activity in experiment [1] was determined as 6.81%; in experiment [2], 3.08%; in experiment [3] it was 3.28%; in experiment [4] it was 5.5%; with BV-2 [5] it was 18.05 µM; in the experiment on BV-2 [7], 14.72 µM. For the same molecule, the viability at 10 µM in experiment [6] is 71%.
With `COc1ccc(/C=C/C(=O)c2ccc3c(c2)OCO3)cc1O`, the Activity in experiment [1] came to 11%; in experiment [2], 8.75%; in experiment [3], 9.14%; in experiment [4], 9.63%; with BV-2 [5], 21.3 µM; in the experiment with BV-2 [7] it was 12.44 µM. Further, the viability at 10 µM in experiment [6] was found to be 69%.
`COc1cccc(/C=C/C(=O)c2ccc3c(c2)OCO3)c1O`: the Activity in experiment [1] amounted to 22.2%; in experiment [2] it was 13.9%; in experiment [3], 14.9%; in experiment [4], 18.6%; in the experiment with BV-2 [5] it was 22.62 µM; in the experiment on BV-2 [7], 16.44 µM. Moreover, the viability at 10 µM in experiment [6] worked out at 56%.
As for `Oc1ccc(/C=C/c2cc(O)cc(O)c2)cc1`, the Activity in experiment [1] turned out to be 33.8%; in experiment [2] it was 9.45%; in experiment [3], 8.44%; in experiment [4], 28.4%.
Take `COc1cc(/C=C/C(=O)c2ccc3c(c2)OCO3)ccc1O`: the Activity was 25.1% in experiment [1]; 7.9% in experiment [2]; 12% in experiment [3]; 14.1% in experiment [4]; 12.63 µM in the experiment on BV-2 [5]; 11.32 µM in the experiment on BV-2 [7]. In experiment [6], the viability at 10 µM stood at 79%.
For the molecule `COc1ccc(/C=C/C(=O)c2ccc(OC)c(F)c2)cc1O`, the Activity was 5.02% in experiment [1]; 1.55% in experiment [2]; 1.68% in experiment [3]; 2.73% in experiment [4]; 23.4 µM with BV-2 [5]; 19.98 µM in the experiment with BV-2 [7]. Moreover, in experiment [6], the viability at 10 µM was determined as 80%.
In the case of `COc1ccc(C(=O)/C=C/c2cccc(OC)c2O)cc1F`, the Activity amounted to 2.87% in experiment [1]; 1.74% in experiment [2]; 1.14% in experiment [3]; 2.42% in experiment [4]; 19.55 µM in the experiment with BV-2 [5]; 14.19 µM in the experiment with BV-2 [7]. Moreover, the viability at 10 µM in experiment [6] is 75%.

For the origin of these results see ChEMBL document CHEMBL1157436, “Efficient synthesis and neuroprotective effect of substituted 1,3-diphenyl-2-propen-1-ones” (2008).
